Source: PubChem BioAssay (several laboratories)
STEP block = blocks human striatal-enriched tyrosine phosphatase | P54829 | inhibition, % at 20 µM | actives 0.25% (n = 360,000) | recombinant STEP, OMFP fluorogenic substrate, fluorescence;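 active = inhibition at 20 µM, scaled per plate between control wells, above about 37%, limit read from the data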;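 also: 0% = DMSO with enzyme and substrate and 100% = substrate only without enzyme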
Target sequence (P54829 whole entry, looked up): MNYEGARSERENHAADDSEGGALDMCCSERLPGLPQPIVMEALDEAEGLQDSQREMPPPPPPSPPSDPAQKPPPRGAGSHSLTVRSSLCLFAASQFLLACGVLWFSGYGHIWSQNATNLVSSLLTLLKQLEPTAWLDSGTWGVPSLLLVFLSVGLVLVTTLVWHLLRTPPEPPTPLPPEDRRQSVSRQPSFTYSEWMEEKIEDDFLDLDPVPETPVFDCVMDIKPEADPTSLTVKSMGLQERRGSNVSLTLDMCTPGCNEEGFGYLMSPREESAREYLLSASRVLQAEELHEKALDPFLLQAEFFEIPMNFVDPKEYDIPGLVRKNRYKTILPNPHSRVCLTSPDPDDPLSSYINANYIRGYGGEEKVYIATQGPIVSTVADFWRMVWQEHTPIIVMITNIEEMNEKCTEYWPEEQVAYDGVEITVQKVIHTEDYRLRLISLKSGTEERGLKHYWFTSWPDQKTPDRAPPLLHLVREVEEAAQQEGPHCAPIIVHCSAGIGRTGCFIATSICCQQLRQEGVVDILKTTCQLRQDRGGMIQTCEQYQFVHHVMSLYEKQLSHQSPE
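System: STEP phosphatase, cell-free reaction; Buffer or medium: Bis-Tris pH 6.0 buffer with DTT, detergent; Incubation: 20 min at room temperature, dark; Measured by: fluorescence, 480/540 nm.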
DNMT1 block = DNMT1 (human) enzyme inhibition; DNMT1 molecular beacon, Hinp1I cleavage, fluorescence; inhibition (reported as % activation of signal), % at 10 µM; actives 0.83% (n = 360,000); AID 588458; in the data active = inhibition above about 50%
SUMO1-SIM PPI = alters human SUMO1 binding to SIM partners; P63165; SUMO1 binding to a labelled peptide, TR-FRET, 1 h; inhibition, % at 20 µM; actives 0.33% (n = 360,000); AID 602429; in the data active = inhibition above about 37%
Target sequence (P63165 whole entry, looked up): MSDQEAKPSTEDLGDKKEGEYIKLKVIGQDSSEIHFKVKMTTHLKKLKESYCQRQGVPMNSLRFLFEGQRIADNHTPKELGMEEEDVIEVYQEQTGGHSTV
GRK2 inh = human GRK2 inhibition via aptamer displacement | actives 0.59% (n = 330,000) | P25098 | bead flow cytometry, FAM-aptamer displacement from GRK2 | inhibition of aptamer binding, % at 10 µM;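 active = inhibition of aptamer binding above 40%, roughly 3 SD of noise, on plates passing a quality check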;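 also: median bead fluorescence of bound FAM aptamer so fluorescent compounds give negative values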
LMPTP block = blocks human LMPTP phosphatase. inhibition, % at 20 µM. actives 0.22% (n = 360,000). recombinant LMPTP-A, OMFP fluorogenic substrate, fluorescence intensity. P24666. AID 651560;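 active = compounds that cut the enzyme signal by at least half of the control window in the single-dose screen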;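 also: plate controls were DMSO wells with enzyme plus substrate for no effect and substrate without enzyme for full effect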
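Test system – LMPTP-A phosphatase enzyme · Quantity – 0.625 nM LMPTP-A final · Reagent – OMFP substrate, 400 µM final · Dosing – one test concentration per compound, 20 µM, with 3% DMSO overall · Timing – 50 min enzyme reaction at room temperature, protected from light · Detection – fluorescence intensity · Controls – substrate-only low control, DMSO enzyme-plus-substrate high control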
Scp-1 inhibitor = blocks human Scp-1 phosphatase activity; actives 0.88% (n = 340,000); AID 493091; Recombinant Scp1, phosphopeptide, malachite green phosphate absorbance; inhibition, % at 20 µM;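 active = inhibition above about 50% at 20 µM, limit read from the data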;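 also: plate controls were DMSO wells with enzyme for no effect and wells lacking enzyme for full effect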
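Test system – truncated SCP-1 phosphatase (76-261aa) · Reagent – Phosphorylated 17-residue peptide substrate · Incubation – 45 min room-temperature reaction, 5 min colour, 30 min stabiliser · Detection – colorimetric phosphate reagent with accelerator and stabiliser, absorbance at 630 nm · Measure – % inhibition at 20 µM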
Scp1 confirm = Scp-1 (human) inhibition, single-dose confirmed; shares compounds with Scp-1 inhibitor; recombinant SCP-1 catalytic domain, phosphate release, malachite green absorbance; inhibition, % at 20 µM; actives 61% (n = 2,500); AID 540281;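 also: plate controls were DMSO with enzyme for no effect and buffer wells lacking enzyme for full effect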
MG interference = colorimetric interference in Scp-1 counter-screen | shares compounds with Scp-1 inhibitor | Colorimetric interference counterscreen, malachite green absorbance 630 nm | apparent inhibition (interference), % at 20 µM | 2,500 tested, under 10 active;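 also: compounds added after enzyme reaction finished so only phosphate colour detection is probed; plate controls were DMSO wells with completed Scp-1 reaction for no effect and substrate wells lacking enzyme for full effect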
Scp-1 Tm shift = binds human Scp-1, shifting its melting temperature; shares compounds with Scp-1 inhibitor; Recombinant SCP1, Sypro Orange thermal shift Tm; thermal shift relative to vanadate control, % at 40 µM; actives 25% (n = 1,500); AID 540329;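 active = substances whose mean melting-temperature shift, as a percentage of the reference inhibitor's shift, reaches about 5.3%, limit read from the data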;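 also: 0% = Tm of DMSO wells and 100% = Tm with sodium orthovanadate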
Beacon interf DR = counter-screen for DNMT1 inhibitors: spectral interference, dose response | IC50, µM | shares compounds with DNMT1 block | AID 602382 | 200 tested, under 10 active | molecular beacon fluorescence; call rule not given here
DNMT1 inh conf = DNMT1 inhibition confirmation, single concentration; DNMT1 molecular beacon HinP1I cleavage, fluorescence; actives 8% (n = 2,300); shares compounds with DNMT1 block; inhibition, % at 10 µM; AID 602385;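 active = average inhibition of at least 30% in the single-concentration confirmation test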
DNMT1 interf = beacon fluorescence artifact counter-screen | actives 1% (n = 2,300) | activation (fluorescence interference), % at 10 µM | shares compounds with DNMT1 block | DNMT1 molecular beacon spectral interference counterscreen, fluorescence 485/520;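 active = activation of at least 30% at 10 µM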;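 also: DNMT1 catalytic domain with a HinP1I cleavage step and a FAM/dabcyl DNA beacon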
STEP inh conf = confirmation of human STEP phosphatase inhibitors. shares compounds with STEP block. recombinant STEP, OMFP fluorogenic substrate, fluorescence. inhibition, % at 20 µM. actives 32% (n = 520). AID 623866; call rule not given here;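 also: 0% = enzyme with substrate plus DMSO and 100% = substrate without enzyme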
* marks the source's active call; other numbers are inactive results; . = not tested or not shown. Rows were chosen to be rich in hits. Some 2.1% of all compounds tested hit in one or more screens of this group.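 The calls were made as follows, unless noted: active = inhibition of at least 30% at 20 µM; inactive = the rest.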

SMILES	STEP block	DNMT1 block	SUMO1-SIM PPI	GRK2 inh	LMPTP block	Scp-1 inhibitor	Scp1 confirm	MG interference	Scp-1 Tm shift	DNMT1 inh conf	DNMT1 interf	STEP inh conf	others
COc1ccc(/C=N/NC(=O)c2ccccc2OC)cc1COc1ccccc1[N+](=O)[O-]	6.7	18.8	24.6	0.0	8.3	3.5	.	.	.	.	.	.
C[C@H](CO)N1C[C@H](C)[C@@H](CN(C)C)Oc2c(NS(=O)(=O)c3cn(C)cn3)cccc2C1=O	0.1	10.9	1.3	3.0	-1.9	12.3	.	.	.	.	.	.
NC(N)=NN=C(c1ccc(F)cc1)c1ccc(C(F)(F)F)cc1	4.5	6.0	-15.2	.	-1.1	4.7	.	.	.	.	.	.
O=C(O)/C(=C/c1ccco1)NC(=O)c1ccccc1	5.0	66.8*	3.7	12.0	-1.1	74.9*	41.5*	-21.6	-15.2	2.0	2.9	.
CN(CCC#N)C(=O)COC(=O)c1c2c(nc3ccccc13)/C(=C\c1ccco1)CC2	36.7	77.1*	57.3*	.	67.3*	84.4*	53.5*	-11.5	10.3*	7.5	6.5	.
COc1cc(C(=S)N2CCCC2)ccc1O	-0.3	-2.2	13.9	0.0	-0.7	-6.1	.	.	.	.	.	.
COc1ccc(/C=C/C(=O)NC(=S)NNC(=O)c2cnccn2)cc1	2.3	0.8	-14.4	1.0	-1.1	-11.2	.	.	.	.	.	.
COc1ccc2cc3c(N)nn(C(=O)c4cccc([N+](=O)[O-])c4)c3nc2c1	97.9*	76.9*	52.7*	73.0*	66.0*	98.1*	79.5*	-9.8	-12.0	3.6	-6.7	-0.7
CC(=O)Nc1ccc(NC(=O)CCCc2c[nH]c3ccccc23)cc1	-0.2	-5.4	1.3	3.0	-0.3	-2.7	.	.	.	.	.	.
Cc1c(C(=O)NCCN2CCOC2=O)oc2c(F)cccc12	-2.2	0.4	2.4	2.0	-0.6	1.1	-19.4	-15.9	.	.	.	.
Nc1nc2nccc(-c3cccnc3)n2n1	2.3	5.9	-6.1	4.0	2.6	5.2	.	.	.	.	.	.
CCOc1ccc(C(=O)N/N=C/c2cc([N+](=O)[O-])cs2)cc1	90.6*	48.0	-5.0	0.0	71.1*	107.3*	82.2*	-18.4	1.4	1.8	1.8	14.0
O=C(CSc1n[nH]c(-c2ccccc2)n1)NC(=O)NCc1ccco1	6.0	64.5*	14.3	3.0	16.8	67.6*	55.3*	-10.9	1.3	1.9	1.0	.
COc1cc(/C=C2/SC(=S)N(CCC(=O)Nc3ccc(C(=O)O)cc3)C2=O)cc(OC)c1OC	41.6*	-0.7	-24.9	5.0	14.1	67.7*	63.2*	-9.8	24.7*	.	.	-1.2
O=C(Nc1cc([N+](=O)[O-])ccc1O)c1cccc(C(=O)Nc2cc([N+](=O)[O-])ccc2O)c1	99.4*	-3.2	56.3*	5.0	96.6*	98.3*	95.9*	-2.7	16.0*	.	.	58.5*
CCOc1cc(/C=N/N=C2/NC(=O)C(CC(=O)O)S2)ccc1OCc1ccc(Cl)cc1Cl (stereo not drawn)	63.6*	8.0	11.5	3.0	84.2*	74.7*	65.1*	-15.6	-2.0	.	.	12.9*
Cc1c(CC(=O)O)c(=O)oc2c(C)c(OCc3ccccc3Br)ccc12	98.3*	2.1	24.6	0.0	49.5	91.5*	62.0*	-13.6	-62.0	.	.	65.0*
O=C(CNC(=O)c1ccc(Cl)cc1Cl)OCc1nnc(-c2ccccc2)o1	-1.8	-1.3	2.2	1.0	-0.7	1.6	.	.	.	.	.	.
Cn1c(SCC(=O)NC(=O)NCc2ccco2)nnc1-c1ccccc1	7.3	85.5*	9.4	0.0	46.3	92.2*	62.0*	-16.7	-13.0	0.5	1.7	.
O=C(CSc1nc2c(cnn2-c2cccc(Cl)c2)c(=O)[nH]1)NCCC1=CCCCC1	1.1	10.3	9.8	0.0	-0.6	3.2	.	.	.	.	.	.
Cc1cc(C(=O)N2CCCC2(C)C(=O)NCC(C)C)nn1C(C)(C)C (stereo not drawn)	10.0	3.9	6.2	.	0.2	.	.	.	.	.	.	.
CN(C)c1cc(-c2ccc(Cl)c(Cl)c2)oc(=O)c1Cl	96.2*	61.5*	25.8	0.0	59.7*	106.6*	81.3*	-18.4	2.8	0.0	-2.3	12.9
O=C(COc1ccc([N+](=O)[O-])cc1)Nc1nnc(-c2cccnc2)s1	65.5*	20.2	4.4	2.0	47.2	75.5*	76.4*	-4.6	6.9*	.	.	75.4*
O=C(Nc1cccc(-c2nc3ccccc3s2)c1)c1cc(=O)c2ccccc2o1	79.5*	51.5*	3.2	3.0	37.3	71.9*	43.4*	-14.0	-6.3	1.2	1.4	4.5
O=C(COc1ccc(/C=N/NC(=O)c2ccc(O)cc2)cc1)Nc1cccc([N+](=O)[O-])c1	74.5*	18.0	6.4	0.0	59.0*	95.7*	61.1*	-20.3	13.5*	.	.	94.0*
Cc1cccc(NS(=O)(=O)Cc2ccccc2)n1	0.8	-1.9	-1.7	0.0	-1.4	-4.8	.	.	.	.	.	.
O=C(COc1ccc(Cl)cc1Cl)N/N=C/c1ccc(OC2OC(CO)C(O)C(O)C2O)cc1 (stereo not drawn)	0.5	3.0	-16.6	1.0	-0.5	3.5	.	.	.	.	.	.
COc1cc(/C=C(\CCC(=O)O)c2nc3ccccc3s2)ccc1OCC(=O)Nc1c(Cl)cccc1Cl	49.2*	52.3*	95.0*	3.0	44.0	74.9*	51.9*	-16.7	3.4	70.1*	0.0	20.5	Beacon interf DR=>99
NC1=NC(=O)/C(=C/c2ccccc2OS(=O)(=O)c2ccccc2)S1	-0.2	8.7	0.6	1.0	-3.2	-4.2	.	.	.	.	.	.
